Calls of active or inactive are those of the source. No cut-off for these calls is given here.
Legend:
Zinc finger protein GLI1 = molecular target: T1, Zinc finger protein GLI1 (Mus musculus, UniProt P47806); test: Inhibition of Gli1 transcriptional activity in mouse embroyonic fibroblasts after 24 hrs by renilla luciferase reporter gene assay
T1 sequence (P47806 whole entry): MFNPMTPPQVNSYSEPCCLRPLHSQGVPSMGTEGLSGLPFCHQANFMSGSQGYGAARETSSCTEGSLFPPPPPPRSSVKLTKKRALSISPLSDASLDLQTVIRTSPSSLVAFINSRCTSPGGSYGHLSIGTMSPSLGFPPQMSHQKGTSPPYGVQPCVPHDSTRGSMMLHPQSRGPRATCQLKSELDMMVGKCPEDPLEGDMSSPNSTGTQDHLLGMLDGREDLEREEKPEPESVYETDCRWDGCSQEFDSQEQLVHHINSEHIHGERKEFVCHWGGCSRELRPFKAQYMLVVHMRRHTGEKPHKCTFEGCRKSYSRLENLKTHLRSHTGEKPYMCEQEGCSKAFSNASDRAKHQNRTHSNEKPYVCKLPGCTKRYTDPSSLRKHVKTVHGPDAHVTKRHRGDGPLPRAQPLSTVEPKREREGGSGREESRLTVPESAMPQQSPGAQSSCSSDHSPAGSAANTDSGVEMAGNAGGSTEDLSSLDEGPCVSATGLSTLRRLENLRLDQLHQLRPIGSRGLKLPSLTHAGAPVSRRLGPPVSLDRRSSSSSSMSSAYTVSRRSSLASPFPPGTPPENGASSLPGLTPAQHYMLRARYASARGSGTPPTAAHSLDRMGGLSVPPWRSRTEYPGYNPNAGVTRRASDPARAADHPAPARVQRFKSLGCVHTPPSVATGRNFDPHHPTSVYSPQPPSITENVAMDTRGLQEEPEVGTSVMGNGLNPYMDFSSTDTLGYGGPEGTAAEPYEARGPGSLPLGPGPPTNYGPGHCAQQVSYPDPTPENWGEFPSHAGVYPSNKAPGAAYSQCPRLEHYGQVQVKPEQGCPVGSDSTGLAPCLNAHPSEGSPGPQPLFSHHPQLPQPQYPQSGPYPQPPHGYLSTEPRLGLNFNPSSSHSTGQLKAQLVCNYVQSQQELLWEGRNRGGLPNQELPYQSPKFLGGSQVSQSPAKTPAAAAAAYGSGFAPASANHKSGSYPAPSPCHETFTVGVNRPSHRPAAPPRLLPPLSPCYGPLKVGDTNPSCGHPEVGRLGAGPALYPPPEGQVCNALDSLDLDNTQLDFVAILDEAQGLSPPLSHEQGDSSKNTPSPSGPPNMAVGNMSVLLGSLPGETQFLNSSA
How it was run: (§1)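 Wild-type MEFs expressing ectopic Gli1 were transfected with 12XGliBS-Luc, pRL-TK Renilla and empty or Gli1 vector. They were exposed to rising compound concentrations for 24 h; DMSO-only controls. Luciferase/Renilla ratio; mean ± SD of three independent experiments.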

Protein smoothened = Protein smoothened (Mus musculus, UniProt P56726); test: Antagonist activity at smo in SAG-treated mouse Light2 cells after 48 hrs by renilla luciferase reporter gene assay; type: functional
Sequence of Protein smoothened (P56726 whole entry): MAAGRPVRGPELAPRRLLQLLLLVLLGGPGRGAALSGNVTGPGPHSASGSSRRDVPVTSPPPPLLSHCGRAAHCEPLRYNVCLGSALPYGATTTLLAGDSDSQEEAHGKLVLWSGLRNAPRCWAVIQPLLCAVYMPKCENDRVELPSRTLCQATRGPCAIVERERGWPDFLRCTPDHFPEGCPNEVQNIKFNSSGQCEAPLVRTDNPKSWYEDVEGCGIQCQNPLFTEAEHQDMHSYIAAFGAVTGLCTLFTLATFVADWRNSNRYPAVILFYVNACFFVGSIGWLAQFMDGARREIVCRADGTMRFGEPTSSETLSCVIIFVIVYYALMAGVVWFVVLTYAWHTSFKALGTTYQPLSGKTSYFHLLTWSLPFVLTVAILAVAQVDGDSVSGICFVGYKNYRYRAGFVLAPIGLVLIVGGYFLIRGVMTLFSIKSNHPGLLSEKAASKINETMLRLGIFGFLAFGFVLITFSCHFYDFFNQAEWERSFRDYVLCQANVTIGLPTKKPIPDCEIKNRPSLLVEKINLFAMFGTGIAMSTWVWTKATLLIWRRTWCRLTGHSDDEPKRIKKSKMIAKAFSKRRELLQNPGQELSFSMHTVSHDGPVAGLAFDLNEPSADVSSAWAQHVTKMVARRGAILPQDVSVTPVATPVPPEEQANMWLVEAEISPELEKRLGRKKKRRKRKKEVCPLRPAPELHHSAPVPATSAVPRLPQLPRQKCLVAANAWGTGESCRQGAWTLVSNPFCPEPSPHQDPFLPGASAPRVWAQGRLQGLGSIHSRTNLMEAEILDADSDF
How it was run: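 NIH3T3 Shh-Light II cells carry a stable Gli-responsive firefly luciferase reporter plus pRL-TK Renilla. They were stimulated with SAG 200 nM and treated with compound for 48 h. Read-out was dual-luciferase, as the Luciferase/Renilla ratio. Mean ± SD of three independent experiments, each in triplicate.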

Medulloblastoma cell [1] = test: Growth inhibition of mouse Ptch+/- medulloblastoma cells at 1 uM after 72 hrs relative to control; type: functional; details: read-out: GI
How it was run: (§2)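 Primary medulloblastoma cells were freshly isolated from Ptch+/- mouse tumors. They were kept in short-term culture in Neurobasal Media-A with B27 minus vitamin A to retain Hh sensitivity. Cells were exposed to single compounds for 72 h, and percent growth inhibition was reported as mean ± SD.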

Medulloblastoma cell [2] = test: Growth inhibition of mouse Ptch+/- medulloblastoma cells at 0.25 uM after 72 hrs relative to control; type: functional; details: read-out: GI; how it was run: as §2
Medulloblastoma cell [3] = test: Growth inhibition of mouse Ptch+/- medulloblastoma cells at 2 uM after 72 hrs relative to control; type: functional; details: read-out: GI
Medulloblastoma cell [4] = test: Growth inhibition of mouse Ptch+/- medulloblastoma cells at 0.125 uM after 72 hrs relative to control; type: functional; details: read-out: GI; how it was run: as §2
Medulloblastoma cell [5] = test: Growth inhibition of mouse Ptch+/- medulloblastoma cells at 0.5 uM after 72 hrs relative to control; type: functional; details: read-out: GI; how it was run: as §2
[6] = molecular target: T2, Zinc finger protein GLI1 (Mus musculus) (UniProt P47806); test: Inhibition of Gli1 transcriptional activity in mouse embroyonic fibroblasts up to 30 uM after 24 hrs by renilla luciferase reporter gene assay; how it was run: as §1
T2 sequence (whole entry): T1 sequence (P47806 whole entry)

[7] = molecular target: Protein smoothened (Mus musculus) (UniProt P56726); test: Antagonist activity at smo in SuFu-/- mouse embroyonic fibroblasts assessed as downregulation of Gli2 mRNA levels after 48 hrs by qRT-PCR method; type: functional
Sequence of Protein smoothened (Mus musculus) (P56726 whole entry): as above
How it was run: (§3)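 SuFu-/- MEFs were grown in DMEM with 10% FBS, antibiotics and L-glutamine, then treated with compound for 48 h; DMSO-only controls. Gli1 and Gli2 mRNA were measured by qRT-PCR and normalized to HPRT. Mean ± SD of three independent experiments; Student's t-test versus DMSO.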

Medulloblastoma cell [8] = test: Synergistic growth inhibition of mouse Ptch+/- medulloblastoma cells at 0.5 uM after 72 hrs in presence of Gli inhibitor GlaB; type: functional; details: read-out: GI
How it was run: (§4)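 Freshly isolated Ptch+/- mouse medulloblastoma primary cells were held in short-term Neurobasal-A/B27 (minus vitamin A) culture. They were treated for 72 h with a binary combination of a Gli1 antagonist and a Smo antagonist, each at the stated concentration. Percent growth inhibition was reported.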

[9] = molecular target: Protein smoothened (Mus musculus) (UniProt P56726); test: Antagonist activity at smo in SuFu-/- mouse embroyonic fibroblasts assessed as downregulation of Gli1 mRNA levels after 48 hrs by qRT-PCR method; type: functional; how it was run: as §3
Medulloblastoma cell [10] = test: Synergistic growth inhibition of mouse Ptch+/- medulloblastoma cells at 0.25 uM after 72 hrs in presence of Gli inhibitor GlaB; type: functional; details: read-out: GI; how it was run: as §4
[11] = molecular target: T2, Zinc finger protein GLI1 (Mus musculus); test: Inhibition of Gli1 transcriptional activity in Smo-/- mouse embroyonic fibroblasts up to 20 uM after 24 hrs by renilla luciferase reporter gene assay
How it was run: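 Smo-/- MEFs were transfected with 12xGliBS-Luc and pRL-TK Renilla plus empty or Gli1 vector. They were treated with increasing concentrations of compound for 24 h; DMSO-only controls. Read-out was luciferase normalized to Renilla. Mean ± SD of three independent experiments; t-test versus DMSO.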

Medulloblastoma cell [12] = test: Synergistic growth inhibition of mouse Ptch+/- medulloblastoma cells at 0.125 uM after 72 hrs in presence of Gli inhibitor GlaB; type: functional; details: read-out: GI; how it was run: as §4
MEF [13] = test: Downregulation of Gli1 levels in SuFu-/- mouse embroyonic fibroblasts up to 20 uM after 48 hrs by qRT-PCR
MEF [14] = test: Downregulation of Gli2 levels in SuFu-/- mouse embroyonic fibroblasts up to 20 uM after 48 hrs by qRT-PCR

With `COc1cc(OC)c2c(=O)c(-c3cccc(O)c3)coc2c1` the IC50 (Zinc finger protein GLI1) was “Nd(Toxic)” and the IC50 (Protein smoothened; read-out: IC50) was over 30 µM.
For `COc1cc(OC)c2c(=O)c(-c3ccc(OCC=C(C)C)c(OCC=C(C)C)c3)coc2c1`, the inhibition of growth at 1 µM (Medulloblastoma cell [1]) was 55.9%, the inhibition of growth at 0.25 µM (Medulloblastoma cell [2]) was 42.4% and the inhibition of growth at 2 µM (Medulloblastoma cell [3]) was 65.1%. For the same compound, the inhibition of growth at 0.125 µM (Medulloblastoma cell [4]) was 28.6% and the inhibition of growth at 0.5 µM (Medulloblastoma cell [5]) was 46.6%.
In the case of `COc1cc(OC)c2c(=O)c(-c3ccc(OC)c(OCc4ccc(C#N)cc4)c3)coc2c1`, the IC50 (Zinc finger protein GLI1) is reported as “Nd(Toxic)” and the IC50 (Protein smoothened; read-out: IC50) is reported as 16 µM.
`COc1cc(OC)c2c(=O)c(-c3ccc(OC/C=C(\C)CCC=C(C)C)c(OC)c3)coc2c1` was tested, and the IC50 (Zinc finger protein GLI1) was “Nd(Toxic)” and the IC50 (Protein smoothened) was “Nd(Toxic)”.
`CS(=O)(=O)c1ccc(C(=O)Nc2ccc(Cl)c(-c3ccccn3)c2)c(Cl)c1` was tested, and the inhibition [6] was “inactive”.
`COc1cc(OC)c2c(=O)c(-c3cccc(OCc4ccc(C(F)(F)F)cc4)c3)coc2c1` was tested, and the IC50 (Zinc finger protein GLI1; read-out: IC50) was 26.7 µM and the IC50 (Protein smoothened; read-out: IC50) was 10.5 µM.
In the case of `COc1cc(OC)c2c(=O)c(-c3ccc(OC)c(OCc4ccc([N+](=O)[O-])cc4)c3)coc2c1`, the IC50 (Zinc finger protein GLI1) is reported as “Nd(Toxic)” and the IC50 (Protein smoothened; read-out: IC50) is reported as over 30 µM.
With `COc1cc(OC)c2c(=O)c(-c3ccc(OCc4ccc(C(F)(F)F)cc4)c(OC)c3)coc2c1` the IC50 (Zinc finger protein GLI1; read-out: IC50) was 55.3 µM, the inhibition of growth at 1 µM (Medulloblastoma cell [1]) was 51.8% and the IC50 (Protein smoothened; read-out: IC50) was 3.48 µM. For the same compound, the inhibition [7] was “inactive”, the inhibition of growth at 0.25 µM (Medulloblastoma cell [2]) was 23.5% and the inhibition of growth at 0.5 µM (Medulloblastoma cell [8]) was 60.1%. The inhibition of growth at 2 µM (Medulloblastoma cell [3]) was 54.2%, the inhibition of growth at 0.125 µM (Medulloblastoma cell [4]) was 20.8% and the inhibition of growth at 0.5 µM (Medulloblastoma cell [5]) was 32.5%. For the same compound, the inhibition [9] was “inactive”, the inhibition of growth at 0.25 µM (Medulloblastoma cell [10]) was 53.1% and the inhibition [11] was “inactive”. It also gave an inhibition of growth at 0.125 µM (Medulloblastoma cell [12]) of 33.5%.
`COC(=O)c1ccc(COc2cc(-c3coc4cc(OC)cc(OC)c4c3=O)ccc2OC)cc1` was tested, and the IC50 (Zinc finger protein GLI1) was “Nd(Toxic)” and the IC50 (Protein smoothened; read-out: IC50) was over 30 µM.
`COc1cc(OC)c2c(=O)c(-c3ccc(OC)c(OCc4ccccc4)c3)coc2c1` was tested, and the IC50 (Zinc finger protein GLI1; read-out: IC50) was 17.1 µM and the IC50 (Protein smoothened; read-out: IC50) was 3.72 µM.
For `COc1cc(OC)c2c(=O)c(-c3ccc(OCc4ccccc4)c(OC)c3)coc2c1`, the IC50 (Zinc finger protein GLI1; read-out: IC50) was 39.2 µM and the IC50 (Protein smoothened; read-out: IC50) was 6.92 µM.
`COc1cc(OC)c2c(=O)c(-c3ccc(OCc4ccccc4)c(OCc4ccccc4)c3)coc2c1` was tested, and the IC50 (Zinc finger protein GLI1; read-out: IC50) was 57.7 µM, the inhibition of growth at 1 µM (Medulloblastoma cell [1]) was 61.2% and the IC50 (Protein smoothened; read-out: IC50) was 0.29 µM. The inhibition [7] was “inactive”, the inhibition of growth at 0.25 µM (Medulloblastoma cell [2]) was 44.2% and the inhibition of growth at 0.5 µM (Medulloblastoma cell [8]) was 70%. For the same compound, the inhibition of growth at 2 µM (Medulloblastoma cell [3]) was 66.6%, the inhibition of growth at 0.125 µM (Medulloblastoma cell [4]) was 33.3% and the inhibition of growth at 0.5 µM (Medulloblastoma cell [5]) was 51.4%. The inhibition [9] was “inactive”, the inhibition of growth at 0.25 µM (Medulloblastoma cell [10]) was 63.4% and the inhibition [11] was “inactive”. For the same compound, the inhibition of growth at 0.125 µM (Medulloblastoma cell [12]) was 38.3%.
`COc1cc(OC)c2c(=O)c(-c3ccc(OC)c(OCC=C(C)C)c3)coc2c1` was tested, and the IC50 (Zinc finger protein GLI1; read-out: IC50) was 5.7 µM, the inhibition of growth at 1 µM (Medulloblastoma cell [1]) was 35.6% and the IC50 (Protein smoothened; read-out: IC50) was 2.87 µM. The inhibition of growth at 0.25 µM (Medulloblastoma cell [2]) was 26.3%, the Activity (MEF [13]) was “Active” and the inhibition of growth at 2 µM (Medulloblastoma cell [3]) was 55.4%. The inhibition of growth at 0.125 µM (Medulloblastoma cell [4]) was 5.9%, the inhibition of growth at 0.5 µM (Medulloblastoma cell [5]) was 29.2% and the Activity (MEF [14]) was “Active”. The inhibition [11] was “Active”.
With `COc1cc(OC)c2c(=O)c(-c3ccc(OC)c(OCc4ccc(C(N)=O)cc4)c3)coc2c1` the IC50 (Zinc finger protein GLI1) was “Nd(Toxic)” and the IC50 (Protein smoothened; read-out: IC50) was over 30 µM.
With `COc1cc(OC)c2c(=O)c(-c3ccc(OCC=C(C)C)c(OC)c3)coc2c1` the IC50 (Zinc finger protein GLI1; read-out: IC50) was 10.7 µM and the IC50 (Protein smoothened; read-out: IC50) was 6.97 µM.
`COc1cc(OC)c2c(=O)c(-c3ccc(OC)c(OC/C=C(\C)CCC=C(C)C)c3)coc2c1` was tested, and the IC50 (Zinc finger protein GLI1; read-out: IC50) was 21.2 µM and the IC50 (Protein smoothened; read-out: IC50) was 3.61 µM.
`COc1cc(OC)c2c(=O)c(-c3ccc(OC)c(OCc4ccc(C(F)(F)F)cc4)c3)coc2c1` showed an IC50 (Zinc finger protein GLI1; read-out: IC50) of 11.5 µM, an inhibition of growth at 1 µM (Medulloblastoma cell [1]) of 50.9% and an IC50 (Protein smoothened; read-out: IC50) of 2.58 µM. The inhibition of growth at 0.25 µM (Medulloblastoma cell [2]) was 40.6%, the Activity (MEF [13]) was “Active” and the inhibition of growth at 2 µM (Medulloblastoma cell [3]) was 54%. The inhibition of growth at 0.125 µM (Medulloblastoma cell [4]) was 37.7%, the inhibition of growth at 0.5 µM (Medulloblastoma cell [5]) was 44.5% and the Activity (MEF [14]) was “Active”. For the same compound, the inhibition [11] was “Active”.
Compound `COc1cc(OC)c2c(=O)c(-c3cccc(OCC=C(C)C)c3)coc2c1` has an IC50 (Zinc finger protein GLI1; read-out: IC50) of over 20 µM and an IC50 (Protein smoothened; read-out: IC50) of over 30 µM.

Reference: ChEMBL document CHEMBL4270564, “Synergistic inhibition of the Hedgehog pathway by newly designed Smo and Gli antagonists bearing the isoflavone scaffold” (Eur J Med Chem, 2018)
